High-throughput results: PubChem BioAssay, several laboratories
Compounds with a hit are over-represented: about 3.1% of the library has one in this group of screens.
LEDGF integ inh = blocks HIV-1 LEDGF/p75-dependent DNA integration | AID 743269 | inhibition, % at 3.7 µM | TR-FRET IN-LEDGF/p75 DNA integration, Eu/Cy5 | 370,000 compounds, 0.64% hits;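 active means inhibition above the screen-wide mean plus 3 SD, cut at about 13% in these data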;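 further: signal is the Cy5 over europium emission ratio at 671 and 618 nm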
rCAG binder = r(CAG) repeat RNA binding. AID 651821. 370,000 compounds, 1.3% hits. TO-PRO-1 dye displacement fluorescence. inhibition, % at 3 µM;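 active means inhibition above the plate cutoff, the mean of all test compounds on that plate plus 3 SD, cut at about 35% in these data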;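 further: higher means more dye released from RNA so lower well fluorescence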
CSN inh = inhibitors of human CSN-mediated cullin deneddylation; Purified CSN, SCF-Nedd8-OG deneddylation, fluorescence polarization; inhibition, % at 12.5 µM; 360,000 compounds, 0.38% hits; Q92905;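 active means pattern-corrected inhibition above about 35%, with an unprinted fluorescence ratio check between 0.5 and 1.5, limit read from the data, passing the limit was not always enough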
Target sequence (Q92905 whole entry, looked up, one chain of several): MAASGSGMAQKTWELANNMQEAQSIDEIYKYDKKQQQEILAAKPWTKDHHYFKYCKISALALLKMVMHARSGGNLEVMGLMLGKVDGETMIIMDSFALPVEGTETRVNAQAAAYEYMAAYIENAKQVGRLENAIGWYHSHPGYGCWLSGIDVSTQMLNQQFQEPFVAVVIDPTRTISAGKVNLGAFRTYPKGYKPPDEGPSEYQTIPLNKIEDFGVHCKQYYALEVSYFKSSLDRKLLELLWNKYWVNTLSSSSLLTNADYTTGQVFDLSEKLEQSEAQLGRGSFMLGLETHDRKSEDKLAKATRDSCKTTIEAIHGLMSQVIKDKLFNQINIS
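Test system: Human Csn5 produced in HEK293T cells | Compound: 12.5 µM single point | Times: 90 min, room temperature | Signal: Fluorescence polarization readout | Read-out basis: % inhibition of substrate cleavage by Csn5 | Controls: no-enzyme wells high, enzyme-with-substrate wells low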
MBD2 DNA inh = MBD2-methylated oligo binding inhibition | Q9UBB5 | TR-FRET, MBD2 binding to methylated oligonucleotide | inhibition, % at 4.4 µM | 370,000 compounds, 0.31% hits | AID 686964; in the data active means inhibition above about 13%
UHRF1 MBD2 ctr = UHRF1 methyl-DNA binding inhibition; inhibition, % at 4.4 µM; UHRF1 binding to methylated oligo, TR-FRET; Q96T88; 370,000 compounds, 0.75% hits; in the data active means inhibition above about 21%;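 further: UHRF1 SRA domain binding a hemimethylated CpG hairpin DNA probe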
ATG4B inh = ATG4B (human) cysteine protease inhibition | ATG4B cleavage of LC3-PLA2, NBD-HPC fluorescence, 1 h | AID 504462 | inhibition, % at 8.33 µM | 340,000 compounds, 0.51% hits | Q9Y4P1; in the data active means inhibition above about 40%
A number is an active result; i = inactive; nt = no result shown; ! = a repeat was not active.

SMILES	LEDGF integ inh	rCAG binder	CSN inh	MBD2 DNA inh	UHRF1 MBD2 ctr	ATG4B inh
NC(=O)C1CCN(c2nc(-c3ccc4c(c3)CCO4)cs2)CC1	i	nt	nt	i	i	nt
CN(C)C1=NC[C@H](Cc2ccccc2)N1CCCC1CCCC1	i	i	i	i	22.9	i
CCOc1ccc(CCN2C(=O)C(=O)N([C@@H](CC(C)C)CN3CCC[C@H]3CN3C(=O)C(=O)NC[C@@H]3Cc3ccc(O)cc3)C[C@@H]2Cc2ccccc2)cc1	i	i	i	i	i	nt
NC(=O)c1nc(N2CCOCC2)nc(N2CCOCC2)n1	i	i	i	i	37	i
O=C(CSc1nnc(-c2cnccn2)n1-c1ccccc1)Nc1ccc2c(c1)OCCO2	i	i	nt	i	i	nt
C/C=C/C=C\C(=O)Nc1cccc(C2=NOC3(C2)C[C@H](C(N)=O)N(C(=O)CC#N)C3)c1 (stereo partly specified)	i	i	i	19	i	i
COc1cc(-c2c(C(=O)c3ccccc3)[nH]c(N)c2C(N)=O)ccc1O	i	nt	nt	i	i	nt
O=C(Nc1ccccc1C(F)(F)F)OCCN1C(=O)CCC12CCC(c1ccccc1)CC2 (stereo unspecified)	i	i	nt	i	i	nt
CCOc1ccc(S(=O)(=O)Nc2cccc(C(=O)N(C)CC(=O)Nc3ccc(OC)cc3)c2)cc1	44.4	i	i	i	i	i
C#CCOCCOCCOCCNc1nc(N2CCN(C(=O)[C@H](CCCCN)n3cc([C@@H](N)C(C)CC)nn3)CC2)nc(N2CCN(C(=O)[C@H](Cc3cc4ccccc4[nH]3)n3cc([C@@H](N)CC(C)C)nn3)CC2)n1 (stereo partly specified)	nt	nt	45.0	nt	nt	i
CCCS(=O)(=O)Nc1c(C(=O)OC)[nH]c2ccccc12	i	i	i	i	21.5	i
CC(=O)C(Cc1ccccc1)NC(=O)CN1CCc2ccccc2C1 (stereo unspecified)	i	i	i	i	i	i
Cn1c(SCC(=O)Nc2nc3c(s2)CCCC3)nnc1-c1ccccc1	i	i	i	i	i	i
CCCCCCCCN1C(=O)[C@H](CC(=O)NCCCN2CCCC2=O)C[C@@]2(C(=O)OC)CCCCC=C12	i	i	47.9	i	i	nt
Cc1c2c(cc3c1[nH]c1ccccc13)C=NCC2	i	i	65	i	i	i
O=C(Nc1ccc(F)cc1F)C1CCN(c2nnc(-n3cccc3)s2)CC1	i	i	nt	i	i	nt
N#Cc1ccc2nc(-c3ccc(CN4CCC5(CC4)CNc4ccccc45)cc3)c(-c3ccccc3)nc2c1	i	i	nt	i	i	nt
CC1(OC(=O)CCc2ccccc2)C(=O)C=C2C=C(c3ccc(C#N)cc3)N(Cc3ccccc3)C=C2C1=O (stereo unspecified)	i	i	i	i	i	i
O=C(NCC1COc2ccccc2O1)c1ccc(NC(=O)c2c(Cl)cccc2Cl)cc1 (stereo unspecified)	i	i	nt	i	i	nt
CCO/C=C/C(=O)N(C)CCC#N	i	i	i	i	100.1	i
O=C(c1ccco1)N1CCC(Oc2cccnc2)CC1	i	i	nt	i	i	nt
Cc1ccc2cc(CN(Cc3ccc4c(c3)OCO4)Cc3nnnn3Cc3ccco3)c(=O)[nH]c2c1C	i	i	i	i	i	i
Cc1ccc(C(=O)NCC(=O)OCc2nc3sc(C)c(C)c3c(=O)[nH]2)cc1	i	i	nt	i	i	nt
Cc1nc2sc(C(=O)NCc3ccc4c(c3)OCO4)c(N)c2c(C)c1Cl	i	i	nt	i	i	nt
O=C(N/N=C/C=C/c1ccc2c(c1)OCO2)c1ccc([N+](=O)[O-])cc1	i	i	i	i	i	i
SMILES	LEDGF integ inh	rCAG binder	CSN inh	MBD2 DNA inh	UHRF1 MBD2 ctr	ATG4B inh
COc1ccc([C@H]2OC(=O)C[C@@H]2C(=O)N2CCN(c3ccccc3Cl)CC2)cc1OC	i	i	nt	i	i	nt
Brc1ccc2nc(-c3ccco3)c(CC3CCCCC3)n2c1	16.4	i	i	i	i	nt
NC(=O)C1CC(=O)N(c2ccc(OCc3c(Cl)cccc3Cl)cc2)C1 (stereo unspecified)	i	i	i	i	23	i
C#CCOCCOCCOCCNc1nc(N2CCN(C(=O)[C@H](CCCCN)n3cc(CN)nn3)CC2)nc(N2CCN(C(=O)[C@H](CCCCN)n3cc([C@@H](N)[C@H](C)CC)nn3)CC2)n1	i	i	98.7	i	i	i
COc1cccc(N2CCN(CC(=O)NCc3ccccc3C)CC2)c1	i	i	nt	i	i	nt
Cc1ccc(CNC(=O)C2CC(=O)N(C3CCCCCC3)C2)cc1 (stereo unspecified)	i	i	i	i	37	i
O=C(NNc1ccccc1Br)C(=O)n1ccc2ccccc21	i	i	i	i	66	i
Cc1ccc(S(=O)(=O)N(CC(=O)NCCC2=CCCCC2)Cc2ccccc2)cc1	i	i	i	i	28	i
Cc1cc(C)n2nc(C(=O)Nc3ccn(Cc4ccccc4C)n3)cc2n1	i	i	i	i	22.9	i
O=C(NCCc1nc2ccccc2n1C/C=C/c1ccccc1)C1CCCCC1	i	nt	nt	i	i	nt
CSc1nc(-c2ccc(Cl)cc2)nn1S(=O)(=O)c1ccccc1	i	i	i	i	21	i
CCC1=NN2C(=N)/C(=C\c3ccc(OCCOc4ccccc4)c(OC)c3)C(=O)N=C2S1	i	i	nt	i	i	nt
COc1ccc(C)cc1NC(=O)C(Sc1nncn1C)c1ccccc1 (stereo unspecified)	i	i	i	i	24.2	i
Cc1nc(SCC(=O)N(C)c2ccccc2)[nH]c(=O)c1C	i	nt	nt	i	i	nt
COc1ccc(C2=NN(c3nc(-c4ccccc4)c(CC(=O)O)s3)C(c3ccco3)C2)cc1 (stereo unspecified)	i	46	43	i	i	i
COC(=O)C1=C(C(=O)OC)[C@@]2([C@@H](Cc3ccc(C)cc3)Nc3ccccc3)C=C[C@@H]1O2	i	nt	nt	i	i	nt
CC1CC(=O)N(c2ccc(NCc3ccc(Cl)cc3)c([N+](=O)[O-])c2)C1=O (stereo unspecified)	i	i	39.3	i	i	i
COc1cc(OC)c(CN2CCc3c([nH]c4ccccc34)C2)cc1Br	i	i	43	i	i	i
O=c1c2ccccc2c(/C=N/c2nnc(Cc3ccccc3)s2)c(O)n1-c1ccc(Cl)cn1	i	i	41.4	i	i	i
C/C(=N\Nc1nc2ccccc2[nH]1)c1ccc(N2CCOCC2)cc1	i	i	i	i	33	i
C[C@H]1[C@@H](OC(=O)N2CCN(c3ccccc3)CC2)CC[C@@]23CCCN2C(=O)CCC[C@@H]13	i	nt	nt	i	i	nt
COc1ccc2[nH]cc(C(C)c3c[nH]c4ccccc34)c2c1 (stereo unspecified)	i	i	nt	i	i	nt
Cc1nn(-c2ccccc2)c(N)c1N=O	i	i	i	i	i	i
O=C(O)COc1ccc(/C=C2\SC(=Nc3ccccc3)N(c3ccccc3)C2=O)cc1	i	i	i	i	i	i
Cc1ccn2cc(-c3ccc4c(c3)NC(=O)CO4)nc2c1	i	i	54	i	i	i
O=C(CC1S/C(=N/N=C/c2ccco2)NC1=O)Nc1ccccc1 (stereo unspecified)	i	i	i	i	i	i
